Assay results: ChEMBL document CHEMBL4190408 (J Med Chem, 2018)
≈ marks a conversion by molar mass, not a printed value. Calls of active or inactive are those of the source. No cut-off for these calls is given here.

Experiments:
[1] = target: Phosphatidylinositol 4-kinase type 2-beta (Homo sapiens) (UniProt Q8TCG2); experiment: Inhibition of recombinant human full length GST-tagged PI4K2beta expressed in insect cells at 10 uM
[2] = Unbound Tmax in Balb/c mouse at 10 to 100 mg/kg, po; type: ADME, organism-based; details: in vivo, read-out: fTmax
Mus musculus [3] = experiment: Inhibition of allograft rejection in Balb/c mouse heterotopic cardiac transplantation model using C57BL/6 as cardiac donor assessed as long-term graft survival rate by measuring cardiac allograft function by daily palpitation at 100 mg/kg administered via oral gavage as qd for 28 days relative to control; type: functional; details: 672 h
Mus musculus [4] = experiment: Unbound Cmax in Balb/c mouse at 100 mg/kg, po after 1 hr; type: ADME, organism-based; details: in vivo
Cytochrome P450 3A4 = Cytochrome P450 3A4 (Homo sapiens, UniProt P08684)
[5] = target: Phosphatidylinositol 4-kinase type 2-alpha (Homo sapiens) (UniProt Q9BTU6); experiment: Inhibition of recombinant human full length GST-tagged PI4K2alpha expressed in insect cells at 10 uM
Mus musculus [6] = experiment: Immunosuppressive activity in po dosed Balb/c mouse assessed as inhibition of anti-CD3-mediated T-cell activation by measuring IFNgamma release in plasma pretreated for 30 mins followed by anti-CD3 stimulation measured after 180 mins by ELISA; type: functional, organism-based
Outline: (§1)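 Balb/C mice (n=8 per group) were dosed orally with 1, 10 or 100 mpk in 0.1% Tween 80, 0.1% silicone antifoam, 1% methylcellulose (400 cps) vehicle, before anti-CD3 challenge. IFNγ release (pg/ml) was measured over a time course. Percent inhibition is the mean (±SEM) relative to the vehicle-treated positive control.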

Mus musculus [7] = experiment: Volume of distribution at steady state in Balb/c mouse at 1 mg/kg, iv; type: ADME, organism-based; details: in vivo
Outline: (§2)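 Intravenous PK in male Balb/C mice, n=3, at 1 mpk. Vehicle was 30% DMA or 15% NMP, depending on the compound.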

Mus musculus [8] = experiment: Unbound AUC (infinity) in Balb/c mouse at 30 mg/kg, po after 1 hr; type: ADME, organism-based; details: in vivo
Salmonella typhimurium [9] = experiment: Genotoxicity in Salmonella typhimurium TA98 up to 1667 ug/plate in presence or absence of liver S9 fraction by Ames test; type: toxicity, organism-based; details: salmonella enterica subsp. enterica serovar typhimurium
Outline: (§3)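 Three-strain bacterial miniAMES with TA1537, TA98 and TA100, with and without S9 activation. Top concentrations 500 and 1667 µg.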

Mus musculus [10] = experiment: Unbound Cmax in Balb/c mouse at 30 mg/kg, po after 1 hr; type: ADME, organism-based; details: in vivo
in vitro [11] = details: mouse, liver microsomes
Mus musculus [12] = experiment: Immunosuppressive activity in Balb/c mouse assessed as inhibition of anti-CD3-mediated T-cell activation by measuring IFNgamma release in plasma at 1 mg/kg, po pretreated for 30 mins followed by anti-CD3 stimulation measured after 180 mins by ELISA relative to control; type: functional; outline: as §1
in vitro [13] = details: human, liver microsomes
Mus musculus [14] = experiment: Immunosuppressive activity in OXA-induced Balb/c mouse T-cell dependent model of antibody response assessed as inhibition of IgG1 production in serum at 100 mg/kg, po qd pretreated for 30 mins followed by OXA challenge measured on day 14 post dose by ELISA; type: functional, organism-based
Mus musculus [15] = experiment: Unbound AUC (infinity) in Balb/c mouse at 10 mg/kg, po after 1 hr; type: ADME, organism-based; details: in vivo
Salmonella typhimurium [16] = experiment: Genotoxicity in Salmonella typhimurium TA1537 up to 1667 ug/plate in presence or absence of liver S9 fraction by Ames test; type: toxicity, organism-based; details: salmonella enterica subsp. enterica serovar typhimurium; outline: as §3
Mus musculus [17] = experiment: Oral bioavailability in Balb/c mouse at 10 mg/kg after 1 hr; type: ADME, organism-based; details: in vivo, 1 h
Outline: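 Male Balb/C mice, n=3. Oral dose of 10 mpk as a homogeneous suspension of crystalline solid in 0.1% Tween 80, 0.1% silicone antifoam, 1% methylcellulose (400 cps) in water. I.v. dose of 1 mpk in 30% DMA or 15% NMP, depending on the compound. Bioavailability was extrapolated from the i.v./p.o. experiments.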

Mus musculus [18] = experiment: Clearance in Balb/c mouse at 1 mg/kg, iv; type: ADME, organism-based; details: in vivo; outline: as §2
[19] = Apparent clearance in Balb/c mouse at 30 mg/kg, po after 1 hr; type: ADME, organism-based; details: in vivo
Salmonella typhimurium [20] = experiment: Genotoxicity in Salmonella typhimurium TA100 up to 1667 ug/plate in presence or absence of liver S9 fraction by Ames test; type: toxicity, organism-based; details: salmonella enterica subsp. enterica serovar typhimurium; outline: as §3
[21] = Apparent clearance in Balb/c mouse at 10 mg/kg, po after 1 hr; type: ADME, organism-based; details: in vivo
Mus musculus [22] = experiment: Inhibition of allograft rejection in Balb/c mouse heterotopic cardiac transplantation model using C57BL/6 as cardiac donor assessed as long-term graft survival rate by measuring cardiac allograft function by daily palpitation at 100 mg/kg administered via oral gavage as qd for 28 days measured after treatment withdrawal; type: functional, organism-based
physchem [23] = details: pH 7.4 solution
Mus musculus [24] = experiment: Immunosuppressive activity in OXA-induced Balb/c mouse T-cell dependent model of antibody response assessed as inhibition of IgG1 production in serum at 100 mg/kg, po qd pretreated for 30 mins followed by OXA challenge measured on day 7 post dose by ELISA; type: functional, organism-based
[25] = Apparent clearance in Balb/c mouse at 100 mg/kg, po after 1 hr; type: ADME, organism-based; details: in vivo
Mus musculus [26] = experiment: Half life in Balb/c mouse at 1 mg/kg, iv; type: ADME, organism-based; details: in vivo; outline: as §2
physchem [27] = details: phosphate buffer, pH 7.4
Mus musculus [28] = experiment: Unbound AUC (infinity) in Balb/c mouse at 100 mg/kg, po after 1 hr; type: ADME, organism-based; details: in vivo
[29] = target: Phosphatidylinositol 4-kinase alpha (Homo sapiens) (UniProt P42356); experiment: Inhibition of PI4K3alpha (unknown origin) at 10 uM
Mus musculus [30] = experiment: Unbound AUC in Balb/c mouse at 1 mg/kg, iv; type: ADME, organism-based; details: in vivo; outline: as §2
Mus musculus [31] = experiment: Immunosuppressive activity in Balb/c mouse assessed as inhibition of anti-CD3-mediated T-cell activation by measuring IFNgamma release in plasma at 100 mg/kg, po pretreated for 30 mins followed by anti-CD3 stimulation measured after 180 mins by ELISA relative to control; type: functional; outline: as §1
Mus musculus [32] = experiment: Unbound Cmax in Balb/c mouse at 10 mg/kg, po after 1 hr; type: ADME, organism-based; details: in vivo
Mus musculus [33] = experiment: Immunosuppressive activity in Balb/c mouse assessed as inhibition of anti-CD3-mediated T-cell activation by measuring IFNgamma release in plasma at 10 mg/kg, po pretreated for 30 mins followed by anti-CD3 stimulation measured after 180 mins by ELISA relative to control; type: functional; outline: as §1
[34] = Fraction unbound in mouse blood; type: ADME, tissue-based
[35] = target: Voltage-gated inwardly rectifying potassium channel KCNH2 (Homo sapiens, UniProt Q12809)
Chain of Voltage-gated inwardly rectifying potassium channel KCNH2 (Q12809 whole entry): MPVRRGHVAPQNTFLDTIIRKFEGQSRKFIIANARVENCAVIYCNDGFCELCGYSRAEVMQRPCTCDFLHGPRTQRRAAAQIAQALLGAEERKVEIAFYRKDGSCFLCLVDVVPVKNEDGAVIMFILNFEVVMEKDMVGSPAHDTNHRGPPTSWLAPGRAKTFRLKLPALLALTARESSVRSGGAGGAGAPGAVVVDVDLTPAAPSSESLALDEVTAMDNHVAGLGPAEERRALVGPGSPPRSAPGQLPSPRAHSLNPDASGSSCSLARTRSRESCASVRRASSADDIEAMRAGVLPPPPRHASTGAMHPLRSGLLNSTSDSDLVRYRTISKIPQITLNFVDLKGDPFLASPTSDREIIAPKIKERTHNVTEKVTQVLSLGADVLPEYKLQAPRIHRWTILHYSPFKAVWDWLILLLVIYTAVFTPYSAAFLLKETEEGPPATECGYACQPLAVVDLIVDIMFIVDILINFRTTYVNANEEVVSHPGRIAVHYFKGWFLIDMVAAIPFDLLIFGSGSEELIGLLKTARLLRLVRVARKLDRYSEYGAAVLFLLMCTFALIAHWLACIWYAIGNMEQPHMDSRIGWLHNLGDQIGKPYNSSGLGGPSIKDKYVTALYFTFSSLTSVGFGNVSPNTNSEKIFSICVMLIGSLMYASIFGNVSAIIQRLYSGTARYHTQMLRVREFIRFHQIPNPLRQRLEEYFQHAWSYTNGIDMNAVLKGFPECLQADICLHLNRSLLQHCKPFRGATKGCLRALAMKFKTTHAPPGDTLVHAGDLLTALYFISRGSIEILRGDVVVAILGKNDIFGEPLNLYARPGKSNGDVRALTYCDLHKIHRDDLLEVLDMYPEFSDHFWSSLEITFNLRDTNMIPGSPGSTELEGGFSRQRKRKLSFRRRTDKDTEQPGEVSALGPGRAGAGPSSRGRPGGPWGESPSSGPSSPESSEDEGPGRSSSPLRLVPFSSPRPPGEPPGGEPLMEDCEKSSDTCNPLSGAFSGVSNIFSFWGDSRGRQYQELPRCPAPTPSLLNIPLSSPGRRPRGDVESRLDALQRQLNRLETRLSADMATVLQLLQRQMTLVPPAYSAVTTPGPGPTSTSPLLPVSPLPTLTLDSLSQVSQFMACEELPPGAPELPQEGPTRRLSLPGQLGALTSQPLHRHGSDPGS

Chain of Phosphatidylinositol 4-kinase alpha (Homo sapiens) (P42356 whole entry, looked up): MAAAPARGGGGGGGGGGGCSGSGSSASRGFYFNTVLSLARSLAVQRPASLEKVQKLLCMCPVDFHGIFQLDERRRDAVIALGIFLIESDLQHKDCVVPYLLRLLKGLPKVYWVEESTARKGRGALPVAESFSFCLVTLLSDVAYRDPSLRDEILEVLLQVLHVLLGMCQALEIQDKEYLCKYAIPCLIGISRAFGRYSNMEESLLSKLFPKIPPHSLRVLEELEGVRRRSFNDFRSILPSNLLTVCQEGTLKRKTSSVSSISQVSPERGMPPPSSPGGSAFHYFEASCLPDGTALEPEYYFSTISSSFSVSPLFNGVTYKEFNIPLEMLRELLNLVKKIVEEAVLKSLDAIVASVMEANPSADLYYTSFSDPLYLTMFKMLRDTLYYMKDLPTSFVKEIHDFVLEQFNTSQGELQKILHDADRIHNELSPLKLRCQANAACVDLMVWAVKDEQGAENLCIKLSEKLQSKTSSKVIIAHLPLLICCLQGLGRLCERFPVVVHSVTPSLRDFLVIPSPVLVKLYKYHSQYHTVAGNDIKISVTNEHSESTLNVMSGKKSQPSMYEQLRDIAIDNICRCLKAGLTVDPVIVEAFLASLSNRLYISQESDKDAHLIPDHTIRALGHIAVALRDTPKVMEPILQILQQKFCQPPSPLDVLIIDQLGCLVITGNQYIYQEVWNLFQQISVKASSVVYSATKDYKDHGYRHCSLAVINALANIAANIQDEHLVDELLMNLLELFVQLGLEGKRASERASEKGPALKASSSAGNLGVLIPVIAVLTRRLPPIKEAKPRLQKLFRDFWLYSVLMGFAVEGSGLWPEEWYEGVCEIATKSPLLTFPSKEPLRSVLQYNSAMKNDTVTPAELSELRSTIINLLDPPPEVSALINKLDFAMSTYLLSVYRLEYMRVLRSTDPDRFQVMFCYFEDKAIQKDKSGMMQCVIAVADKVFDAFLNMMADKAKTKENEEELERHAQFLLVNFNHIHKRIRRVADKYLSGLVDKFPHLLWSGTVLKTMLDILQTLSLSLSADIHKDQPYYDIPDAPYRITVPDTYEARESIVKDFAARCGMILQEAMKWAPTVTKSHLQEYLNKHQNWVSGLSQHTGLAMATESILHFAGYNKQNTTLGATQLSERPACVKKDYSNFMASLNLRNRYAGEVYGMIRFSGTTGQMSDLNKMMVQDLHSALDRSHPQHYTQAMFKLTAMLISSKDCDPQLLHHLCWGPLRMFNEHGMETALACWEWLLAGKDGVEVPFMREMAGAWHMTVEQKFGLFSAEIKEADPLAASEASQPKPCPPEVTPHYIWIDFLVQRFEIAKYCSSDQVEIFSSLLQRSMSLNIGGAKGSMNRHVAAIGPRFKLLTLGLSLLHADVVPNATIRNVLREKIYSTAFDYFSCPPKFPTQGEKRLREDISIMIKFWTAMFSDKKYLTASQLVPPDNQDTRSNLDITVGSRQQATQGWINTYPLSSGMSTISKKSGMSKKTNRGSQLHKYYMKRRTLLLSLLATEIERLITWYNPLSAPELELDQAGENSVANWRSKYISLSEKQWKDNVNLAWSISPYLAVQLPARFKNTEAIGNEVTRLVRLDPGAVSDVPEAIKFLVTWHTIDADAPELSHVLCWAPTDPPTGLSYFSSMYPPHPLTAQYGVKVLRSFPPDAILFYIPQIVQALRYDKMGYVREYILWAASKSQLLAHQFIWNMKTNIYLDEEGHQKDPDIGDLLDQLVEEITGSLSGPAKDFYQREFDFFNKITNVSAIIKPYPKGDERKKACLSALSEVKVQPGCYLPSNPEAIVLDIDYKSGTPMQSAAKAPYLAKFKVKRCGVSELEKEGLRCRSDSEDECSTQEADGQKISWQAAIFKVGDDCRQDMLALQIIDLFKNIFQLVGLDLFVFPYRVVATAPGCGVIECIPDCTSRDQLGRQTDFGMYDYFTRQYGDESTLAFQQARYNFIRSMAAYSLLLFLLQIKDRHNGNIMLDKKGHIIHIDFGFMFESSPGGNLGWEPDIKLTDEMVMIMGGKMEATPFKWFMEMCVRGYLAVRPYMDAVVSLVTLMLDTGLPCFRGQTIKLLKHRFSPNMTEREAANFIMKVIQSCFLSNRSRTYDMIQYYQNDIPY
Chain of Phosphatidylinositol 4-kinase type 2-beta (Homo sapiens) (Q8TCG2 whole entry): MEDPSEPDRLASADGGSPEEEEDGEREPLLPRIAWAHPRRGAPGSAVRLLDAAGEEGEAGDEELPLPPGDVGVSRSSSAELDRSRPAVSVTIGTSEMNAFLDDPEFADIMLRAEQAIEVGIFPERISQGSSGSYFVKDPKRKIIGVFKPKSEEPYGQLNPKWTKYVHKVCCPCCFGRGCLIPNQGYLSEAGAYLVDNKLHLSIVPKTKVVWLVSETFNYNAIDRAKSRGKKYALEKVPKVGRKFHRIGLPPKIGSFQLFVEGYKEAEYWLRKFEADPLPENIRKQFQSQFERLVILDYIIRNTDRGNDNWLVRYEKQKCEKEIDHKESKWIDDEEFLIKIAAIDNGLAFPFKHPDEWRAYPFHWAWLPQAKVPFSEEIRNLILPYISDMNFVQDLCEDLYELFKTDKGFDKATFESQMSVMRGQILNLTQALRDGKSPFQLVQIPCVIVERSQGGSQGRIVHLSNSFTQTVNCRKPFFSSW
Chain of Cytochrome P450 3A4 (P08684 whole entry): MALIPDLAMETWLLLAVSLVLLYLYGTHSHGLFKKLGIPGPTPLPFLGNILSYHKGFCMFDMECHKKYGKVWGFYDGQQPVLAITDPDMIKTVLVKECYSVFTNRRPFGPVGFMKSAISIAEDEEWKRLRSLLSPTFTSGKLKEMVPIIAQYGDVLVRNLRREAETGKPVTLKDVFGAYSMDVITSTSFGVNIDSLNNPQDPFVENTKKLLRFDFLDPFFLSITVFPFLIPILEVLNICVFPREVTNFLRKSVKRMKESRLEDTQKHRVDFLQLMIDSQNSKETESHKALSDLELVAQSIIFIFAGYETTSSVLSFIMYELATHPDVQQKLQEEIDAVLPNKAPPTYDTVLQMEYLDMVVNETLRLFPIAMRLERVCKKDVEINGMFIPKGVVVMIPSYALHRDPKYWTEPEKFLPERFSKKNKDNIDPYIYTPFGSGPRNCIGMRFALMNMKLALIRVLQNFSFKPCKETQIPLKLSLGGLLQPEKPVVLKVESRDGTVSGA
Chain of Phosphatidylinositol 4-kinase type 2-alpha (Homo sapiens) (Q9BTU6 whole entry): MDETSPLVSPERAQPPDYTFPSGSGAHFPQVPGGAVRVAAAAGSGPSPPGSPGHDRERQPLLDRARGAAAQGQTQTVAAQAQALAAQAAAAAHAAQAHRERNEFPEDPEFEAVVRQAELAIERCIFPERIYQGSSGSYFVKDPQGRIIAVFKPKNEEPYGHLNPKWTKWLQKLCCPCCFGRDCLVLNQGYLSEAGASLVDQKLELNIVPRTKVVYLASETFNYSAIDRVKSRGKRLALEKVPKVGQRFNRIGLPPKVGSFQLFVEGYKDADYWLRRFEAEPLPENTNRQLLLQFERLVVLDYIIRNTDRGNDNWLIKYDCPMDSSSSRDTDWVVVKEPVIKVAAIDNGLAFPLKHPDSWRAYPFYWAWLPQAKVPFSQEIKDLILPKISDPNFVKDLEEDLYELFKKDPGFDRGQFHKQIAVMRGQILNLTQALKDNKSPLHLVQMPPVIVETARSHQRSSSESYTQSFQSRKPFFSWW

With COc1ccc(NC(=O)N2CCN(c3nc(N)nc4scnc34)CC2)cc1 the inhibition [1] was “inactive”, the Tmax [2] was 1 h and the survival at 100 mg/kg (Mus musculus [3]) was 50%. For the same compound, the fCmax (Mus musculus [4]) was 967 nM, the IC50 (Cytochrome P450 3A4) was > 20 µM and the inhibition [5] was “inactive”. The inhibition (Mus musculus [6]) was “Dose-dependent effect”, the Vdss (Mus musculus [7]) was “Nd(Insoluble)” and the fAUC (Mus musculus [8]) was 0.769 µM·h. For the same compound, the Activity (Salmonella typhimurium [9]) was “Non-Toxic”, the fCmax (Mus musculus [10]) was 444 nM and the microsomal CLint at 0.75 h, 3 µM (in vitro [11]) was 15 µL/min/mg. For the same compound, the inhibition in vivo at 1 mg/kg (Mus musculus [12]) was 24.6%, the microsomal CLint at 0.75 h, 3 µM (in vitro [13]) was 21 µL/min/mg and the inhibition (Mus musculus [14]) was “Active”. For the same compound, the fAUC (Mus musculus [15]) was 0.332 to 0.333 µM·h, the Activity (Salmonella typhimurium [16]) was “Non-Toxic” and the F (Mus musculus [17]) was “Nd(Insoluble)”. The CL (Mus musculus [18]) was “Nd(Insoluble)”, the CL/F [19] was 112 mL/min/kg and the Activity (Salmonella typhimurium [20]) was “Non-Toxic”. For the same compound, the CL/F [21] was 80 mL/min/kg, the inhibition (Mus musculus [22]) was “Active” and the solubility kinetic at 1.5 h (physchem [23]) was 85 µM (≈ 32.8 µg/mL). For the same compound, the inhibition (Mus musculus [24]) was “Active”, the CL/F [25] was 86 mL/min/kg and the t1/2 (Mus musculus [26]) was “Nd(Insoluble)”. For the same compound, the logD at 1.5 h (physchem [27]) was 1.85, the fAUC (Mus musculus [28]) was 3.907 µM·h and the inhibition [29] was “inactive”. The fAUC (Mus musculus [30]) was “Nd(Insoluble)”, the inhibition in vivo at 100 mg/kg (Mus musculus [31]) was 87.5% and the fCmax (Mus musculus [32]) was 154 nM. The inhibition in vivo at 10 mg/kg (Mus musculus [33]) was 54.9%, the fraction unbound [34] was 0.061 and the IC50 [35] was 28 µM.
